According to ChEMBL document CHEMBL1629712, “Design, synthesis and discovery of 5-hydroxyaurone derivatives as growth inhibitors against HUVEC and some cancer cell lines” (Eur J Med Chem, 2010):

Assays:
[1] = system: HUVEC; assay: Antiangiogenic activity in HUVEC after 96 hrs by MTT assay; type: functional, cell-based; settings: Homo sapiens
In short: (§1)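 MTT viability. Seeding was 1000 cells/well for HUVEC, 1500 for MCF-7 and CCC-HPF-1, and 2000 for A549. After 20 h attachment, compound or carrier was added from 2% DMSO/PBS stocks (final DMSO 0.1%), in triplicate per concentration.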

[2] = system: MCF7; assay: Antiproliferative activity against human MCF7 cells after 96 hrs by MTT assay; settings: MCF7, 96 h
[3] = system: A549; assay: Antiproliferative activity against human A549 cells after 96 hrs by MTT assay; type: functional, cell-based; settings: A549, 96 h; in short: as §1
[4] = Selectivity ratio of CC50 for human CCC-HPF1 cells to IC50 for HUVEC; type: ADME, cell-based; settings: CCC-HPF1 cells versus HUVEC, read-out: Ratio CC50/IC50
[5] = Antiproliferative activity against human CCC-HPF1 cells after 96 hrs by MTT assay; type: cell-based; in short: as §1

Compound	IC50 [1] [µM]	IC50 [2] [µM]	IC50 [3] [µM]	selectivity ratio [4]	CC50 at 96 h [5] [µM]
CO[C@@H]1[C@H](OC(=O)/C=C/C=C/C=C/C=C/C(=O)O)CC[C@]2(CO2)[C@H]1[C@@]1(C)O[C@@H]1CC=C(C)C [FUMAGILLIN]	0.0089	≥ 50	≥ 50		
CN(C)c1ccc(/C=C2\Oc3ccc(O)cc3C2=O)cc1	1.35	10.1	18.7	20	25.1
